Measurements reported in ChEMBL document CHEMBL1137710, “Synthesis and in vitro antitumor activity of new quinoxaline derivatives” (2009).

Legend:
Type in all cases: functional
UACC-257 = assay: Growth inhibition of human UACC257 cells after 48 hrs by sulforhodamine B assay; conditions: UACC-257, 48 h
Method in brief: (§1)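 Run in the NCI 60-human-tumour-cell-line panel, tested over a 5-log dose range. Dose–response curves gave three values per cell line, each as a log10 molar concentration: GI50 (50% inhibition of net cell growth), TGI (total inhibition of net growth) and LC50 (50% net cell death). The mean graph midpoint is the arithmetic mean over all lines, with insensitive lines entered at the highest concentration tested.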

SK-OV-3 = assay: Growth inhibition of human SKOV3 cells after 48 hrs by sulforhodamine B assay; conditions: SK-OV-3, 48 h
Method in brief: (§2)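 NCI 60-human-tumor-cell-line panel, with compounds tested over a 5-log dose range. Values are taken from dose-response curves as log10 molar concentrations: GI50 is 50% net growth inhibition, TGI is total growth inhibition, and LC50 is 50% net cell death.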

SF-268 = assay: Anticancer activity against human SF268 cells assessed as cell growth at 100 uM after 48 hrs by sulforhodamine B assay; conditions: SF-268, 48 h, read-out: Activity
SF-539 = assay: Growth inhibition of human SF539 cells after 48 hrs by sulforhodamine B assay; conditions: SF-539, 48 h; method in brief: as §2
MCF7 = assay: Growth inhibition of human MCF7 cells after 48 hrs by sulforhodamine B assay; conditions: MCF7, 48 h; method in brief: as §2
NCI-H226 = assay: Growth inhibition of human NCI-H226 cells after 48 hrs by sulforhodamine B assay; conditions: NCI-H226, 48 h; method in brief: as §2
NCI-H460 = assay: Growth inhibition of human NCI-H460 cells after 48 hrs by sulforhodamine B assay; conditions: NCI-H460, 48 h; method in brief: as §2
OVCAR-3 = assay: Growth inhibition of human OVCAR-3 cells after 48 hrs by sulforhodamine B assay; conditions: OVCAR-3, 48 h; method in brief: as §2
NCI-H23 = assay: Growth inhibition of human NCI-H23 cells after 48 hrs by sulforhodamine B assay; conditions: NCI-H23, 48 h; method in brief: as §2
CCRF-CEM = assay: Growth inhibition of human CCRF-CEM cells after 48 hrs by sulforhodamine B assay; method in brief: as §2
Malme-3M = assay: Growth inhibition of human MALME-3M cells after 48 hrs by sulforhodamine B assay; method in brief: as §2
SK-MEL-2 = assay: Growth inhibition of human SK-MEL-2 cells after 48 hrs by sulforhodamine B assay; conditions: SK-MEL-2, 48 h; method in brief: as §2
KM12 = assay: Growth inhibition of human KM12 cells after 48 hrs by sulforhodamine B assay; conditions: KM12, 48 h; method in brief: as §2
UACC-62 = assay: Growth inhibition of human UACC62 cells after 48 hrs by sulforhodamine B assay; conditions: UACC-62, 48 h; method in brief: as §1
T47D = assay: Growth inhibition of human T47D cells after 48 hrs by sulforhodamine B assay; method in brief: as §1
SNB-19 = assay: Growth inhibition of human SNB19 cells after 48 hrs by sulforhodamine B assay; conditions: SNB-19, 48 h; method in brief: as §1
A498 = assay: Growth inhibition of human A498 cells after 48 hrs by sulforhodamine B assay; conditions: A498, 48 h; method in brief: as §2
UO-31 = assay: Growth inhibition of human UO31 cells after 48 hrs by sulforhodamine B assay; conditions: UO-31, 48 h; method in brief: as §1
[1] = Growth inhibition of human […] cells after 48 hrs by sulforhodamine B assay; method in brief: as §2
HL-60(TB) = assay: Growth inhibition of human HL-60(TB) cells after 48 hrs by sulforhodamine B assay; conditions: HL-60, 48 h
Method in brief: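 Tested only on compounds active in a three-line prescreen, in the NCI 60-human-tumour-cell-line panel over a 5-log dose range. Values come from dose–response curves as log10 molar GI50, the concentration inhibiting 50% net cell growth. Log10 TGI (total growth inhibition) and log10 LC50 (50% net cell death) were derived too. Mean graph midpoints include insensitive lines at the highest concentration tested.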

HOP-62 = assay: Growth inhibition of human HOP62 cells after 48 hrs by sulforhodamine B assay; conditions: HOP-62, 48 h; method in brief: as §2
[2] = read-out: pLC50 (the source's name) (converted)

COc1ccc(Sc2nc3cc(N)cc(N)c3nc2-c2ccccc2)cc1
GI50 (UACC-257): 43.7 µM | CC50 (UACC-257; [2]): > 100 µM | TGI (UACC-257; read-out: pTGI (converted)): > 100 µM | GI50 (SK-OV-3): 33.1 µM | CC50 (SK-OV-3; [2]): > 100 µM | TGI (SK-OV-3; read-out: pTGI (converted)): > 100 µM | growth at 100 µM (SF-268): 7% | GI50 (SF-539): 10 µM | LC50 (SF-539): > 100 µM | TGI (SF-539; read-out: pTGI (converted)): > 100 µM | GI50 (MCF7): 16.6 µM | CC50 (MCF7; [2]): > 100 µM | TGI (MCF7; read-out: pTGI (converted)): > 100 µM | LC50 (NCI-H226): > 100 µM | TGI (NCI-H226; read-out: pTGI (converted)): > 100 µM | GI50 (NCI-H460): 20 µM | LC50 (50% net cell kill) (NCI-H460): > 100 µM | TGI (NCI-H460; read-out: pTGI (converted)): > 100 µM | CC50 (OVCAR-3; [2]): > 100 µM | TGI (OVCAR-3; read-out: pTGI (converted)): > 100 µM | GI50 (NCI-H23): > 100 µM | LC50 (50% net cell kill concentration) (NCI-H23): > 100 µM | TGI (NCI-H23; read-out: pTGI (converted)): > 100 µM | GI50 (CCRF-CEM): 2.29 µM | LC50 (CCRF-CEM): > 100 µM | TGI (CCRF-CEM; read-out: pTGI (converted)): 8.32 µM | GI50 (Malme-3M): 33.1 µM | CC50 (Malme-3M; [2]): > 100 µM | TGI (Malme-3M; read-out: pTGI (converted)): 95.5 µM | CC50 (SK-MEL-2; [2]): > 100 µM | TGI (SK-MEL-2; read-out: pTGI (converted)): > 100 µM | GI50 (KM12): 28.2 µM | LC50 (50% net cell kill) (KM12): > 100 µM | TGI (KM12; read-out: pTGI (converted)): > 100 µM | GI50 (UACC-62): 38 µM | CC50 (UACC-62; [2]): > 100 µM | TGI (UACC-62; read-out: pTGI (converted)): > 100 µM | GI50 (T47D): > 100 µM | CC50 (T47D; [2]): > 100 µM | TGI (T47D; read-out: pTGI (converted)): > 100 µM | GI50 (SNB-19): > 100 µM | LC50 (SNB-19): > 100 µM | TGI (SNB-19; read-out: pTGI (converted)): > 100 µM | GI50 (A498): 17.4 µM | CC50 (A498; [2]): 60.3 µM | TGI (A498; read-out: pTGI (converted)): 32.4 µM | GI50 (UO-31): 4.17 µM | CC50 (UO-31; [2]): > 100 µM | TGI (UO-31; read-out: pTGI (converted)): > 100 µM | GI50 [1]: 3.98 µM | LC50 [1]: > 100 µM | TGI ([1]; read-out: pTGI (converted)): 85.1 µM | GI50 (HL-60(TB)): 4.27 µM | LC50 (HL-60(TB)): > 100 µM | TGI (HL-60(TB); read-out: pTGI (converted)): > 100 µM | GI50 (HOP-62): > 100 µM | LC50 (HOP-62): > 100 µM | TGI (HOP-62; read-out: pTGI (converted)): > 100 µM
